Data taken from paper PMC9064382 (RSC Advances, 2019).

Assays:
Format in all cases: in vitro ADME
hOATP1B3 = biological target: T1, hOATP1B3 (Homo sapiens, UniProt Q9NPD5)
T1 sequence (Q9NPD5 1-702): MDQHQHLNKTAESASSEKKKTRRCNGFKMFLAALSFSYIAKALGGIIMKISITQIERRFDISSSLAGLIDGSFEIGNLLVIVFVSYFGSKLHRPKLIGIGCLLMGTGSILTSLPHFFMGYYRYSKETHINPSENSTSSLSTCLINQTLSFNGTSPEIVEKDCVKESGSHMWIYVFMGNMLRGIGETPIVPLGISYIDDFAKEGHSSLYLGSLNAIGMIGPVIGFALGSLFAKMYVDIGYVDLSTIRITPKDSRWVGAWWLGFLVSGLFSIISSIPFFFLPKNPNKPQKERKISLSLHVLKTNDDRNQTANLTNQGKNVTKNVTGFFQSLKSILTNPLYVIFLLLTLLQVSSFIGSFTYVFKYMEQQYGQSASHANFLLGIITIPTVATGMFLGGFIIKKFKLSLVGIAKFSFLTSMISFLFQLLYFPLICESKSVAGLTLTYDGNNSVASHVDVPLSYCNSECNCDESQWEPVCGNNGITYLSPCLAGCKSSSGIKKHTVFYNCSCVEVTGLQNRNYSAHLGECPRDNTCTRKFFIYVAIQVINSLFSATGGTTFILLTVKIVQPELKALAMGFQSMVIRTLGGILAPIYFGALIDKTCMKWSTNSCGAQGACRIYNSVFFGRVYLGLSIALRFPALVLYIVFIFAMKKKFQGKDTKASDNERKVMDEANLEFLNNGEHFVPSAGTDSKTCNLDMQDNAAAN

hOAT3 = biological target: T2, hOAT3 (Homo sapiens, UniProt Q8TCC7); assay: Inhibition of 3H-ES uptake in hOAT3-transfected cells by liquorice ingredients; settings: read-out: IC50 on hOAT3; 3H-ES probe, 2 min
T2 sequence (Q8TCC7 1-542): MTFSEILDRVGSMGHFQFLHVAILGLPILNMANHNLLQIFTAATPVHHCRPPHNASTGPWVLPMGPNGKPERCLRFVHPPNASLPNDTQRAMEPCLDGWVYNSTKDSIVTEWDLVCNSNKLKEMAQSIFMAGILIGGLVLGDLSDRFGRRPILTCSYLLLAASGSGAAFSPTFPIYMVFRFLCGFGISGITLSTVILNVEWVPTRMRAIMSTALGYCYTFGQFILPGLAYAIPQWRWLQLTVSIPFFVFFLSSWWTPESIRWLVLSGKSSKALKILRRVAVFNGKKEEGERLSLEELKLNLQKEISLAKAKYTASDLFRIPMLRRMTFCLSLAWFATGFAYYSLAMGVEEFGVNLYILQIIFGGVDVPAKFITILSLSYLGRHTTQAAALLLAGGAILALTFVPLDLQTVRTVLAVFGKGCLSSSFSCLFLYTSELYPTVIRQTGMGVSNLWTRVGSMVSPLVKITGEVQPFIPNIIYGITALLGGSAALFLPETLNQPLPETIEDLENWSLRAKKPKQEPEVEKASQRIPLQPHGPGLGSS
Method in brief: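 Transfected and mock cells were incubated 2 min at 37 °C with 200 nmol L−1 3H-ES plus test compound. The screen used a single 100 μmol L−1 concentration with reference inhibitors as positive controls, giving an inhibition rate (n = 3, mean ± sd). […] DMSO was <0.2%. Cells were stopped with cold DPBS, rinsed three times, lysed in 0.1 mol L−1 NaOH and counted by scintillation (dpm).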

hOCT1 = biological target: T3, hOCT1 (Homo sapiens, UniProt O15245); assay: Inhibition of 14C-TEA uptake in hOCT1-transfected cells by liquorice ingredients; settings: read-out: IC50 on hOCT1; 14C-TEA probe, 5 min
T3 sequence (O15245 1-554): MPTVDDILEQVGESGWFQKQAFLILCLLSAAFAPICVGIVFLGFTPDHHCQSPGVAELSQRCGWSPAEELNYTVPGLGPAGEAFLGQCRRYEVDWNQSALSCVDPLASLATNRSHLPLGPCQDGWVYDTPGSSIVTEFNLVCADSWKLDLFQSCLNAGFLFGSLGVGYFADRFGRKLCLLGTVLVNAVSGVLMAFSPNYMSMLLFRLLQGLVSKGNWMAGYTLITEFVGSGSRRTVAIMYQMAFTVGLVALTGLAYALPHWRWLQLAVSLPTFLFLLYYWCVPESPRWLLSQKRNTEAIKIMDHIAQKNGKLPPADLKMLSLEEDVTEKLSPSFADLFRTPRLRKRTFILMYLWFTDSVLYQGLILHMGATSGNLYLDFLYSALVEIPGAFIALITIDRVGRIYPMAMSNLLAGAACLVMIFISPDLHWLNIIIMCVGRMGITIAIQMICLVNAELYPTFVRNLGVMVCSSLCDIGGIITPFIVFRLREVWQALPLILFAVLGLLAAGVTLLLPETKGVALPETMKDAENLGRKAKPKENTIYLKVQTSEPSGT
Method in brief: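 Transfected and mock cells were seeded at 2 × 10^5/well and grown 48 h. They were then exposed at 37 °C to test compound at 1, 3, 10, 30 and 100 μmol L−1 (DMSO <0.2%) with either 5 μmol L−1 14C-PAH for 2 min (hOAT1) or 5 μmol L−1 14C-TEA for 5 min (hOCT1). Uptake was stopped with cold DPBS and three rinses, cells lysed in 0.1 mol L−1 NaOH, counted by liquid scintillation (dpm), and IC50 calculated.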

IC50 (hOATP1B3; read-out: IC50 on hOATP1B3, 3H-ES probe, 2 min): 1.91 µM | inhibition of hOATP1B3 (hOATP1B3; screening at 100 μm): strong inhibitors | IC50 (hOAT3): 3.6 µM | IC50 (hOCT1): 14 µM
Structure (SMILES): C=CC(C)(C)c1cc(/C=C/C(=O)c2ccc(O)cc2)c(OC)cc1O [licochalcone A]
